What all share (format): functional
For assay [1], the system named is Trichophyton mentagrophytes. As to the kind of experiment: Antifungal activity against Trichophyton mentagrophytes by serial plate dilution method.
For assay [2], the system named is Escherichia coli. Put plainly: microbe, parasite or virus in culture. To be noted: ATCC25922, read-out: IZ.
Assay [3] deals with Pseudomonas aeruginosa. Put plainly: Antibacterial activity against Pseudomonas aeruginosa ATTC 27853 after 16 to 18 hrs by serial plate dilution method. To be noted: ATCC27853. The essentials: (§1)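 Serial dilutions were made in Mueller-Hinton broth in tubes, adjusted to […] with phosphate buffer, and inoculated with a standardized bacterial suspension. Tubes were incubated at 37 °C for 16–18 h. MIC was taken as the lowest concentration with no visible growth.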

Assay [4] concerns Talaromyces marneffei. Put plainly: Antifungal activity against Penicillium marneffei at 12 ug/ml after 3 to 4 days. To be noted: read-out: IZ. The gist of the method:
(§2)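 Agar of peptone 1 g, D-glucose 4 g and agar 2 g per 100 mL water, pH 5.7, was lawned with a fungal spore suspension in normal saline. The excess was decanted and plates were dried at 37 °C for 1 h. Wells were punched and compounds in DMSO were added, with a DMSO control. Plates were run in triplicate at 37 °C for 3–4 days, and the inhibition zone diameter was measured.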

The test system of assay [5] is Aspergillus fumigatus. Put plainly: Antifungal activity against Aspergillus fumigatus NCIM 902 at 12 ug/ml after 3 to 4 days. To be noted: read-out: IZ. The essentials:
as §2

The subject of assay [6] is Aspergillus fumigatus. As to the kind of experiment: Antifungal activity against Aspergillus fumigatus NCIM 902 by serial plate dilution method.
For assay [7], the system named is Staphylococcus aureus. As to the kind of experiment: Antibacterial activity against Staphylococcus aureus ATTC 25923 after 16 to 18 hrs by serial plate dilution method. The essentials:
as §1

For assay [8], the system named is Talaromyces marneffei. As to the kind of experiment: Antifungal activity against Penicillium marneffei by serial plate dilution method. The gist of the method:
as §2

Assay [9] relates to Staphylococcus aureus. As to the kind of experiment: Antibacterial activity against Staphylococcus aureus ATTC 25923 at 12 ug/ml after 3 to 4 days. To be noted: read-out: IZ. The gist of the method: (§3)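 Agar well diffusion. Plates were seeded with a bacterial suspension, the excess was decanted and plates were dried at 37 °C for 1 h. Wells were punched and compounds in DMSO were added, with DMSO wells as control. Plates were run in triplicate at 37 °C for 3–4 days and zones of inhibition were scored.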

In assay [10] the test system is Aspergillus flavus. Put plainly: Antifungal activity against Aspergillus flavus NCIM 524 at […] ug/ml after 3 to 4 days. To be noted: read-out: IZ.
Assay [11] concerns Klebsiella pneumoniae. As to the kind of experiment: Antibacterial activity against Klebsiella pneumoniae after 16 to 18 hrs by serial plate dilution method. The essentials: as §1
The test system of assay [12] is Aspergillus flavus. As to the kind of experiment: Antifungal activity against Aspergillus flavus NCIM 524 by serial plate dilution method. The gist of the method: as §2
For assay [13], the system named is Klebsiella pneumoniae. As to the kind of experiment: Antibacterial activity against Klebsiella pneumoniae at 12 ug/ml after 3 to 4 days. To be noted: read-out: IZ. The gist of the method: as §3
Assay [14] concerns Escherichia coli. Put plainly: Antibacterial activity against Escherichia coli ATTC 25922 after 16 to 18 hrs by serial plate dilution method. To be noted: ATCC25922. The essentials:
as §1

Assay [15] relates to Trichophyton mentagrophytes. Put plainly: Antifungal activity against Trichophyton mentagrophytes at […] ug/ml after 3 to 4 days. To be noted: read-out: IZ.
For assay [16], the system named is Pseudomonas aeruginosa. As to the kind of experiment: microbe, parasite or virus in culture. To be noted: ATCC27853, read-out: IZ.
The subject of assay [17] is Trichophyton mentagrophytes. As to the kind of experiment: Antifungal activity against Trichophyton mentagrophytes at 12 ug/ml after 3 to 4 days. To be noted: read-out: IZ. The gist of the method:
as §2

For assay [18], the system named is Aspergillus fumigatus. As to the kind of experiment: Antifungal activity against Aspergillus fumigatus NCIM 902 at […] ug/ml after 3 to 4 days. To be noted: read-out: IZ.
Assay [19] has as its system Aspergillus flavus. As to the kind of experiment: Antifungal activity against Aspergillus flavus NCIM 524 at 12 ug/ml after 3 to 4 days. To be noted: read-out: IZ. The gist of the method:
as §2

For assay [20], the system named is Klebsiella pneumoniae. Put plainly: microbe, parasite or virus in culture. To be noted: read-out: IZ.
For assay [21], the system named is Escherichia coli. Put plainly: Antibacterial activity against Escherichia coli ATTC 25922 at 12 ug/ml after 3 to 4 days. To be noted: ATCC25922, read-out: IZ. The gist of the method: as §3
For assay [22], the system named is Talaromyces marneffei. Put plainly: Antifungal activity against Penicillium marneffei at […] ug/ml after 3 to 4 days. To be noted: read-out: IZ.
Assay [23] relates to Rattus norvegicus. As to the kind of experiment: Antiinflammatory activity against carrageenan-induced paw oedema in albino rat at 50 mg/kg, po relative to control. The gist of the method:
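Albino rats of 180–250 g were fasted 18 h and placed in groups of six. Samples were suspended in 2% w/v acacia mucilage, and the vehicle group served as control. 30 min after dosing, carrageenan (1 mg mL⁻¹, 0.1 mL) was injected subcutaneously into the right hind paw. Paw volume was measured immediately and at 3 h, and % oedema inhibition was calculated versus vehicle controls.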
On the technique in general: Carrageenan injected into the paw causes an acute inflammation.

The subject of assay [24] is Staphylococcus aureus. As to the kind of experiment: Antibacterial activity against Staphylococcus aureus ATTC 25923 at […] ug/ml after 3 to 4 days. To be noted: read-out: IZ.
Assay [25] has as its system Pseudomonas aeruginosa. Put plainly: Antibacterial activity against Pseudomonas aeruginosa ATTC 27853 at 12 ug/ml after 3 to 4 days. To be noted: ATCC27853, read-out: IZ. The gist of the method: as §3
Assay [26] concerns Pseudomonas aeruginosa. Put plainly: Antibacterial activity against Pseudomonas aeruginosa ATTC 27853 at 25 ug/ml after 3 to 4 days. To be noted: ATCC27853, read-out: IZ. The essentials:
as §3

Assay [27] relates to Trichophyton mentagrophytes. Put plainly: Antifungal activity against Trichophyton mentagrophytes at 25 ug/ml after 3 to 4 days. To be noted: read-out: IZ. The gist of the method:
as §2

The test system of assay [28] is Klebsiella pneumoniae. Put plainly: Antibacterial activity against Klebsiella pneumoniae at 25 ug/ml after 3 to 4 days. To be noted: read-out: IZ. The gist of the method: as §3
In assay [29] the test system is Aspergillus flavus. As to the kind of experiment: Antifungal activity against Aspergillus flavus NCIM 524 at 25 ug/ml after 3 to 4 days. To be noted: read-out: IZ. The essentials:
as §2

The subject of assay [30] is Aspergillus fumigatus. As to the kind of experiment: Antifungal activity against Aspergillus fumigatus NCIM 902 at 6.5 ug/ml after 3 to 4 days. To be noted: read-out: IZ. The essentials: as §2

Each structure is given as a SMILES string. In brackets after ≈: the same amount, converted by molar mass.

As for `Cc1cc(C)cc(-c2nn3c(-c4cc(Cl)cc(Cl)c4Cl)nnc3s2)c1`, the MIC (commonly the lowest concentration that inhibits growth of the organism) in assay [1] turned out to be 6.25 µg/mL (≈ 15.3 µM); in [3], 6.25 µg/mL (≈ 15.3 µM); in assay [6] it was 12 µg/mL (≈ 29.3 µM); in [7] it was 12 µg/mL (≈ 29.3 µM); in assay [8], 12 µg/mL (≈ 29.3 µM); in assay [11], 12 µg/mL (≈ 29.3 µM). The MIC in assay [12] and in assay [14] was 6.25 µg/mL (≈ 15.3 µM) throughout. In addition, the zone of inhibition at 6.25 µg/mL in assay [2], in assay [10], in [15] and in assay [16] was 16 mm each time. Further, the zone of inhibition at 12 µg/mL in assay [4], in assay [5], in assay [9] and in assay [13] was 11 mm in each case.
Turning to `Clc1cc(Cl)c(Cl)c(-c2nnc3n2N=C(c2ccccc2)CS3)c1`, the minimal inhibitory concentration (MIC) is 12 µg/mL (≈ 30.3 µM) in assay [1]; 6.25 µg/mL (≈ 15.8 µM) in assay [3]; 6.25 µg/mL (≈ 15.8 µM) in assay [6]; 12 µg/mL (≈ 30.3 µM) in assay [7]; 12 µg/mL (≈ 30.3 µM) in [8]; 6.25 µg/mL (≈ 15.8 µM) in [11]. The MIC in [12] and in assay [14] was 12 µg/mL (≈ 30.3 µM) in each case. For the same compound, the zone of inhibition at 12 µg/mL in assay [17], in assay [4], in assay [9], in [19] and in [21] was 11 mm in each case. For the same compound, the zone of inhibition at 6.25 µg/mL in assay [18], in assay [20] and in assay [16] was 16 mm each time.
On to `Cc1ccc(C2=Nn3c(nnc3-c3cc(Cl)cc(Cl)c3Cl)SC2)cc1`, for which the MIC in assay [1] was 6.25 µg/mL (≈ 15.3 µM); in assay [3] it was 12 µg/mL (≈ 29.3 µM); in assay [6], 6.25 µg/mL (≈ 15.3 µM); in [7], 6.25 µg/mL (≈ 15.3 µM); in assay [8], 6.25 µg/mL (≈ 15.3 µM); in assay [11], 12 µg/mL (≈ 29.3 µM). Besides, the MIC in assay [12] and in [14] was 6.25 µg/mL (≈ 15.3 µM) throughout. Besides, the zone of inhibition at 6.25 µg/mL in assay [2], in assay [22], in [10], in assay [18], in [24] and in [15] was 16 mm each time. Besides, at 50 mg/kg the inhibition in vivo in assay [23] was 19.4%. Further, the zone of inhibition at 12 µg/mL in assay [25] and in [13] was 11 mm throughout.
Regarding `Clc1cc(Cl)c(Cl)c(-c2nnc3sc(-c4cccc5cnccc45)nn23)c1`, the minimal inhibitory concentration (MIC) in [1] was 25 µg/mL (≈ 57.8 µM); in [3], 25 µg/mL (≈ 57.8 µM); in assay [6] it was 6.25 µg/mL (≈ 14.4 µM); in assay [7], 12 µg/mL (≈ 27.7 µM); in [8], 6.25 µg/mL (≈ 14.4 µM); in [11], 25 µg/mL (≈ 57.8 µM). Besides, the minimal inhibitory concentration (MIC) stood at 25 µg/mL (≈ 57.8 µM) in [12] and 12 µg/mL (≈ 27.7 µM) in assay [14]. The zone of inhibition at 25 µg/mL in assay [26], in assay [27], in [28] and in [29] was less than 10 mm each time. Further, the zone of inhibition at 6.25 µg/mL in [22] and in [18] was 16 mm each time. In assay [23], the inhibition in vivo (usually the drop in the measured response relative to a control, in per cent) at 50 mg/kg is 22.6%. Moreover, the zone of inhibition at 12 µg/mL in assay [9] and in assay [21] was 11 mm in each case.
Take `Clc1cc(Cl)c(Cl)c(-c2nnc3sc(-c4ccccc4)nn23)c1`: the MIC in assay [1] amounted to 6.25 µg/mL (≈ 16.4 µM); in assay [3] it was 6.25 µg/mL (≈ 16.4 µM); in assay [6] it was 12 µg/mL (≈ 31.4 µM); in [7], 6.25 µg/mL (≈ 16.4 µM); in assay [8] it was 12 µg/mL (≈ 31.4 µM); in [11] it was 12 µg/mL (≈ 31.4 µM). Moreover, the minimum inhibitory concentration (MIC) in [12] and in assay [14] was 6.25 µg/mL (≈ 16.4 µM) throughout. For the same compound, the zone of inhibition at 6.25 µg/mL in assay [2], in assay [10], in assay [24], in [15] and in assay [16] was 16 mm throughout. Also, the zone of inhibition at 12 µg/mL in [4], in assay [5] and in [13] was 11 mm in each case. This compound returned an inhibition in vivo at 50 mg/kg in assay [23] of 16.1%.
Take `COc1ccc(-c2nn3c(-c4cc(Cl)cc(Cl)c4Cl)nnc3s2)cc1`: the MIC in assay [1] was 6.25 µg/mL (≈ 15.2 µM); in [3] it was 6.25 µg/mL (≈ 15.2 µM); in [6] it was 6.5 µg/mL (≈ 15.8 µM); in assay [7] it was 6.25 µg/mL (≈ 15.2 µM); in assay [8] it was 6.25 µg/mL (≈ 15.2 µM); in [11], 6.25 µg/mL (≈ 15.2 µM). The MIC in [12] and in assay [14] was 6.25 µg/mL (≈ 15.2 µM) each time. Moreover, the zone of inhibition at 6.25 µg/mL in assay [2], in assay [22], in assay [10], in assay [24], in assay [20] and in assay [15] was 16 mm each time. Moreover, the zone of inhibition at 6.25 µg/mL in assay [16] came to 16 mm. For the same compound, in assay [30], the zone of inhibition at 6.5 µg/mL amounted to 16 mm. Moreover, testing at 50 mg/kg in assay [23] gave an inhibition in vivo of 25.8%.

Values taken from ChEMBL document CHEMBL1149822, “Synthesis, antimicrobial and anti-inflammatory activities of some 1,2,4-triazolo[3,4-b][1,3,4]thiadiazoles and 1,2,4-triazolo[3,4-b][1,3,4]thiadiazines bearing trichlorophenyl moiety” (2008).
